As a reminder, the IC50 is the point on the concentration scale where inhibition reaches its midpoint. Low values mean inhibition by little substance, high ones a need for much substance.

Assay [1] can be described thus: Cytotoxicity against human Hep3B cells after 48 hrs by alamar blue assay. Type of assay: functional, cell-based, Hep 3B2. Summed up:
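HEP3B cells in EMEM with 10% heat-inactivated FBS, 2 mmol/L L-glutamine, penicillin/streptomycin, 37 °C, 5% CO2, used in exponential growth. Exposed 48 h to 1.6–50 µM of each analog. Alamar blue then added for a further 6 h at 37 °C and fluorescence read. Growth given as % treated/control; IC50 is the concentration giving 50% reduction of cell number versus untreated controls.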
(Alamar Blue is a resazurin reagent that responds to reducing activity.)

The nature of assay [2]: Upregulation of unfolded protein response-related ATF4 gene expression in human Hep3B cells at 10 uM after 1 hr by RT-PCR analysis relative to control. Format: functional, cell-based. The settings on record: Hep 3B2. The method, boiled down: (§1)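 HEP3B cells treated 1 h with 10 µM analogue, compared with untreated cells. Gene expression measured by real-time PCR with SYBR chemistry and gene-specific primer pairs, triplicate wells, GAPDH as endogenous control. Analysed by the comparative Ct method and expressed as fold induction over untreated control (n = 3, SD). Significance set at p <0.05.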

A short description of assay [3]: Upregulation of unfolded protein response-related DDIT3 gene expression in human Hep3B cells at 10 uM after 1 hr by RT-PCR analysis relative to control. Format: functional, cell-based. Particulars: Hep 3B2. Summed up:
as §1

Assay [4] deals with T1, Eukaryotic translation initiation factor 2-alpha kinase 3 (Homo sapiens) (UniProt Q9NZJ5).
T1 sequence (whole entry): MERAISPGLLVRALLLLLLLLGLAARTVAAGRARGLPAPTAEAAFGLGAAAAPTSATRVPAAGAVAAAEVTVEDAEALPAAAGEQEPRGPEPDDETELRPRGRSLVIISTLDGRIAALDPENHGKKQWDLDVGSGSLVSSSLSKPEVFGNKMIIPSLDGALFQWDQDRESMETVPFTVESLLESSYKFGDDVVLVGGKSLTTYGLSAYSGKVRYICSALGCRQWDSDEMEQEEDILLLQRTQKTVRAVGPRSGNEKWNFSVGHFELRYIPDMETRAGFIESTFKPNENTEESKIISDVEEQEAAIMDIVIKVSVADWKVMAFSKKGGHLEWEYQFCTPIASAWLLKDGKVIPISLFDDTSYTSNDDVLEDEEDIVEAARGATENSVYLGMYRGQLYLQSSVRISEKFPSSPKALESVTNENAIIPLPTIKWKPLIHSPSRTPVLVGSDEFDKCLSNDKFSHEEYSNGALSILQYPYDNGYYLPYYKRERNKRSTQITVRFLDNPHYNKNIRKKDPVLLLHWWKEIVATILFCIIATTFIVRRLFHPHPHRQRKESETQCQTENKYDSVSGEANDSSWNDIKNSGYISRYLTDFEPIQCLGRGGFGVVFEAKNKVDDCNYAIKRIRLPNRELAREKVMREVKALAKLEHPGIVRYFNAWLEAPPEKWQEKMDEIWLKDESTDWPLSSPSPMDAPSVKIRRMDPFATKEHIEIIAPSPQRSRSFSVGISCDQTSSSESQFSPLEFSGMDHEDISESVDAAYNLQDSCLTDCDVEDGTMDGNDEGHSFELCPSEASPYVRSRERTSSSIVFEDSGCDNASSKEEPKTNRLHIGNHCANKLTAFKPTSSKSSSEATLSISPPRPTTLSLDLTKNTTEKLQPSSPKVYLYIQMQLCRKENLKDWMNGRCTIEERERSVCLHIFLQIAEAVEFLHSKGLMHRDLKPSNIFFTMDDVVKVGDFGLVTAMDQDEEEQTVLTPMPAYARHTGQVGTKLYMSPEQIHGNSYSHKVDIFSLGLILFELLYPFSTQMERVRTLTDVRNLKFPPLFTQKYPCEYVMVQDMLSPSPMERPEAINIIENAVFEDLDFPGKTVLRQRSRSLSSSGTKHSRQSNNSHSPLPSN
The assay is described as follows: Induction of PERK-mediated phosphorylation of eIF2alpha in human Hep3B cells at 2 to 10 uM after 1 to 6 hrs by Western blot analysis. Format: cell-based. The settings on record: Hep 3B2. For orientation: A western blot detects proteins with antibodies after separation by electrophoresis.

Assay [5] is described as follows: Upregulation of unfolded protein response-related HSPA1A gene expression in human Hep3B cells at 10 uM after 1 hr by RT-PCR analysis relative to control. Type of assay: functional, cell-based. The settings on record: Hep 3B2. Summed up:
as §1

The test system of assay [6] is Hep 3B2. The assay is described as follows: Effect on stress-inducible CHEK1 gene expression in human Hep3B cells at 1 to 50 uM after 1 hr by RT-PCR analysis. Format: functional, cell-based.
Assay [7] deals with Hep 3B2. Briefly: Effect on stress-inducible GADD45B gene expression in human Hep3B cells at 1 to 50 uM after 1 hr by RT-PCR analysis. Type of assay: functional, cell-based.
The test system of assay [8] is Hep 3B2. Briefly: Effect on stress-inducible BRCA1 gene expression in human Hep3B cells at 1 to 50 uM after 1 hr by RT-PCR analysis. Format: functional, cell-based.
The test system of assay [9] is Hep 3B2. The assay is described as follows: Effect on stress-inducible MDM2 gene expression in human Hep3B cells at 1 to 50 uM after 1 hr by RT-PCR analysis. Type of assay: functional, cell-based.
The test system of assay [10] is Hep 3B2. Briefly: Effect on stress-inducible […] gene expression in human Hep3B cells at 1 to 50 uM after 1 hr by RT-PCR analysis. Type of assay: functional, cell-based.
A short description of assay [11]: Upregulation of unfolded protein response-related TRIB3 gene expression in human Hep3B cells at 10 uM after 1 hr by RT-PCR analysis. Type of assay: functional, cell-based. The settings on record: Hep 3B2. The method, boiled down: as §1
The nature of assay [12]: Upregulation of unfolded protein response-related GADD34 gene expression in human Hep3B cells at 10 uM after 1 hr by RT-PCR analysis. Type of assay: functional, cell-based. Particulars: Hep 3B2. The method, boiled down:
as §1

Assay [13] deals with Hep 3B2. Briefly: Effect on stress-inducible CDKN1A gene expression in human Hep3B cells at 1 to 50 uM after 1 hr by RT-PCR analysis. Format: functional, cell-based.
Assay [14] addresses T1, Eukaryotic translation initiation factor 2-alpha kinase 3 (Homo sapiens). Briefly: Induction of PERK-mediated phosphorylation of eIF2alpha in human Hep3B cells at 50 uM after 1 hr by Western blot analysis. Type of assay: cell-based. Particulars: Hep 3B2.

Calls of active or inactive are those of the source. The calls are words filed in the database; no cut-off is given here. Bounds are passed on as bounds.

As for `Cc1cc(Cl)ccc1N1C(=O)C(SCCO)=C(SCCO)C1=O`, half-maximal inhibition in assay [1] (IC50) required 8 µM. With `CN(C)c1ccc(N2C(=O)C(SCCO)=C(SCCO)C2=O)cc1`, inhibition in assay [1] was half-maximal at 9 µM (IC50). Compound `Cc1cccc(N2C(=O)C(SCCO)=C(SCCO)C2=O)c1` gave a half-inhibitory concentration (IC50) in assay [1] of 7 µM.

Consider `O=C1C(SCCO)=C(SCCO)C(=O)N1c1ccc(Cl)cc1`, for which the IC50 in [1] came to 7 µM. The compound `O=C1C(SCCO)=C(SCCO)C(=O)N1c1ccc2ccccc2c1` yielded an IC50 in [1] of 3.5 µM. In the case of `CC(=O)Nc1ccc(N2C(=O)C(SCCO)=C(SCCO)C2=O)cc1`, the fold change (FC) in [2] and in assay [3] was 2 in each case. The outcome in [4] was inactive. This compound also registered a concentration for half-maximal inhibition (IC50) in [1] above 100 µM. `O=C1C(SCCO)=C(SCCO)C(=O)N1Cc1ccccc1` gave an IC50 in [1] of 5 µM. On the same count and under the same terms, in the case of `O=C1C(SCCO)=C(SCCO)C(=O)N1c1ccccc1F` it was 9 µM. Regarding `O=C1C(SCCO)=C(SCCO)C(=O)N1Cc1cccc(Cl)c1`, the concentration for half-maximal inhibition (IC50) in assay [1] is 2.5 µM. The same measure, in the same setting: in the case of `COc1cc(OC)cc(N2C(=O)C(SCCO)=C(SCCO)C2=O)c1` it was 9 µM; in that of `CCOc1ccc(N2C(=O)C(SCCO)=C(SCCO)C2=O)cc1`, 6 µM; in that of `O=C1C(SCCO)=C(SCCO)C(=O)N1CCc1cccc(Cl)c1`, 1 µM. Still for that read-out and setting: with `O=C1C(SCCO)=C(SCCO)C(=O)N1c1cccc2ccccc12` the figure was 4 µM. The compound `O=C1C(SCCO)=C(SCCO)C(=O)N1c1ccc(O)cc1` had a half-inhibitory concentration (IC50) in assay [1] above 100 µM.

On to `O=C1C(SCCO)=C(SCCO)C(=O)N1c1ccc(-c2ccc([N+](=O)[O-])cc2)cc1`, for which the fold change (FC) stood at 17 in assay [5], 2 in assay [2] and 2 in assay [3]. In assay [1], this compound displayed an IC50 of 4 µM.

Take `Cc1ccccc1-c1ccc(N2C(=O)C(SCCO)=C(SCCO)C2=O)cc1C`: the fold change (FC) in [2] and in assay [3] was 2 each time. For the same compound, the IC50 in assay [1] stood at 10 µM. In the case of `O=C1C(SCCO)=C(SCCO)C(=O)N1c1ccc(Oc2ccccc2)cc1`, the fold change (FC) in assay [2] and in assay [3] was 2 in each case. In assay [1], this compound registered an IC50 above 100 µM.

As to `N#Cc1ccc(N2C(=O)C(SCCO)=C(SCCO)C2=O)cc1`, half-maximal inhibition in assay [1] (IC50) was put at 9 µM. On the same count and under the same terms, in the case of `O=C1C(SCCO)=C(SCCO)C(=O)N1c1ccc2cc3ccccc3cc2c1` it was 1.8 µM; in that of `COc1cccc(N2C(=O)C(SCCO)=C(SCCO)C2=O)c1`, 9 µM. Consider `O=C1C(SCCO)=C(SCCO)C(=O)N1c1ccc(-c2ccccc2)cc1`, for which the result with Hep 3B2 [6], in the assay with Hep 3B2 [7], with Hep 3B2 [8], with Hep 3B2 [9], in the assay with Hep 3B2 [10] and in the assay with Hep 3B2 [13] was inactive. Moreover, the result in [11], in assay [12] and in [4] was Active. For the same compound, in assay [1], it took 0.7 µM to reach half-maximal inhibition (IC50). Also, the Activity entry in assay [14] is “Toxic”. For `CC(=O)c1ccc(N2C(=O)C(SCCO)=C(SCCO)C2=O)cc1`, the IC50 in assay [1] turned out to be 10 µM. Compound `O=C1C(SCCO)=C(SCCO)C(=O)N1c1ccc(OC(F)(F)F)cc1` registered a half-inhibitory concentration (IC50) in assay [1] of 4 µM. For the compound `O=C1C(SCCO)=C(SCCO)C(=O)N1c1ccccc1`, the fold change (FC) in [2] and in assay [3] was 2 each time. Besides, it took 70 µM to reach half-maximal inhibition in assay [1] (IC50). As to `O=C1C(SCCO)=C(SCCO)C(=O)N1CCc1ccccc1`, the figures for the fold change (FC) in [5], in assay [2] and in assay [3] were 15.3, 2 and 2, respectively. In [1], this compound showed a half-inhibitory concentration (IC50) of 2 µM. In the case of `COc1ccc(N2C(=O)C(SCCO)=C(SCCO)C2=O)cc1`, the midpoint of inhibition in assay [1], the IC50, lay at 6 µM. Still for that read-out and setting: with `COc1ccc(-c2ccc(N3C(=O)C(SCCO)=C(SCCO)C3=O)cc2)cc1` the figure was 3 µM. `O=C1C(SCCO)=C(SCCO)C(=O)N1c1ccc(F)cc1`: the IC50 in assay [1] was 9 µM. For `CCCCOc1ccc(N2C(=O)C(SCCO)=C(SCCO)C2=O)cc1`, the half-inhibitory concentration (IC50) in assay [1] turned out to be 5 µM.

For the compound `O=C1C(SCCO)=C(SCCO)C(=O)N1c1ccccc1I`, in [1], the midpoint of inhibition, the IC50, lay at 9 µM.

The values are drawn from ChEMBL document CHEMBL1165946, “Development of antiproliferative phenylmaleimides that activate the unfolded protein response” (Bioorg Med Chem, 2010).
